Active and inactive are the calls of the source. The rule behind the calls is not given here.
Tests used:
[1] = Antiproliferative activity against human HCT116 cells after 72 hrs by MTT assay; assay type: functional, cell-based; conditions: HCT-116, 72 h
Outline: (§1)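 Tumour cells were grown as monolayers in DMEM with 10 % FBS, 2 mM L-glutamine, penicillin and streptomycin at 37 °C under 5 % CO₂. Tenfold dilutions from 10^-8 to 10^-4 M were applied for 72 h, followed by MTT read at 570 nm. IC50 came from linear regression of percentage growth; at least two experiments, quadruplicate points.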

[2] = Antiproliferative activity against human H460 cells after 72 hrs by MTT assay; assay type: functional, cell-based; conditions: NCI-H460, 72 h
Outline: as §1, with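 “CO₂. They were seeded at 3×10^4 cells/mL (HCT 116, H460) or 5×10^4 cells/mL (MCF-7).” for “CO₂.”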

[3] = Binding affinity to duplex calf thymus DNA assessed as change in melting temperature at drug/DNA ratio of 0.5 by spectrophotometric analysis
Outline: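 Calf-thymus DNA at 20 μM was heated with or without compound at 10 or 20 μM (drug/base-pair ratio 0.5 or 1) in BPE buffer (6 mM Na₂HPO₄, 2 mM NaH₂PO₄, 1 mM EDTA, pH 7.1). A260 was read every minute from 20 to 100 °C, rising 1 °C per min, and ΔTm was derived.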

[4] = target: T1, DNA topoisomerase 1 (Homo sapiens) (UniProt P11387); assay: Poison activity at human DNA topoisomerase 1 assessed as increase in intensity of nicked form of DNA at 100 uM using pUC19 supercoiled plasmid DNA as substrate preincubated for 15 mins followed by DNA topoisomerase 1 addition measured after 30 mins by agarose gel electrophoresis
T1 sequence (whole entry): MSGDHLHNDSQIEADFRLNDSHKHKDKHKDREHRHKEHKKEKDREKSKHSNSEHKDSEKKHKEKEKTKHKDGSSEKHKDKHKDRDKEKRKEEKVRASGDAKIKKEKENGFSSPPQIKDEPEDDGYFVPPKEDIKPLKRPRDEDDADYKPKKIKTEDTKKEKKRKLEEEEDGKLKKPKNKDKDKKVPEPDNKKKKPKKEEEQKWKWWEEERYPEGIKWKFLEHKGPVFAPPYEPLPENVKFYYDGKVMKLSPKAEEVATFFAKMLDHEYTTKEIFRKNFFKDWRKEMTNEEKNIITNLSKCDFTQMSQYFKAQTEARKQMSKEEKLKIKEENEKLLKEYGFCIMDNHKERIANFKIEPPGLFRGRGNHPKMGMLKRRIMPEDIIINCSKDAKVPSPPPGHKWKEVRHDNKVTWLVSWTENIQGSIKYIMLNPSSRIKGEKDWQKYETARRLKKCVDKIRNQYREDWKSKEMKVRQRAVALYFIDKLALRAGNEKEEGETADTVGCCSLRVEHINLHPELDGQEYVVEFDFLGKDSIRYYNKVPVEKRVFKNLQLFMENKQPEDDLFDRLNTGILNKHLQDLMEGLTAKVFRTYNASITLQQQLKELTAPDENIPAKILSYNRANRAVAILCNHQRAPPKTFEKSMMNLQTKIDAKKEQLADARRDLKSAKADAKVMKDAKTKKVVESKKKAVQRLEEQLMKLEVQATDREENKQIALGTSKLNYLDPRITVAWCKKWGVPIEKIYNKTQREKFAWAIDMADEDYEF
Outline: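 Supercoiled pUC19 plasmid was treated with human topoisomerase I, alone or with compound, and topoisomers were resolved by agarose gel electrophoresis. Poisoning, seen as nicked plasmid, was assessed on ethidium bromide-containing agarose gels at up to 100 μM compound.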

[5] = Antiproliferative activity against human MCF7 cells after 72 hrs by MTT assay; assay type: functional, cell-based; conditions: MCF7, 72 h; outline: as §1

ΔTm [3]: 0.6 °C
Compound: N#Cc1c(N2CCCC2)c2ccc(N3CCCC3)cc2n2c1nc1ccccc12
IC50 ([1]; read-out: IC50): 2 µM
IC50 ([1]; read-out: pIC50 (converted)): 2 µM
IC50 ([2]; read-out: IC50): 12 µM
IC50 ([2]; read-out: pIC50 (converted)): 12 µM
Activity [4]: Active
IC50 ([5]; read-out: IC50): 2 µM
IC50 ([5]; read-out: pIC50 (converted)): 2 µM
